GI50 data for six compounds are collected here from ChEMBL document CHEMBL4373650, “Synthesis, conformational preferences, and biological activity of conformational analogues of the microtubule-stabilizing agents, (-)-zampanolide and (-)-dactylolide” (Medchemcomm, 2019).

Assay [1] has as its target T1, Tubulin (Homo sapiens) (UniProt P68371+Q9H4B7+P0DPH7+P68366+Q13509+Q71U36+P04350+Q3ZCM7+P07437+P68363+Q9BQE3+Q6PEY2+Q13885+Q9BVA1+Q9BUF5). Put plainly: Induction of microtubule stabilization in human PC3 cells assessed as inhibition of cell growth incubated for 72 hrs by Celltiter reagent-based assay. An outline of the steps: (§1)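 Cells kept in DMEM with 10% fetal bovine serum. Exposed to serial dilutions of each compound for 3 days, then growth read with CellTiter reagent and GI50 determined. Each compound first run as a 10-dose dilution series, then as narrower replicate 6-dose series, each a separate experiment.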

Assay [2] has as its target T1, Tubulin (Homo sapiens). Put plainly: Induction of microtubule stabilization in human A549 cells assessed as inhibition of cell growth incubated for 72 hrs by Celltiter reagent-based assay. An outline of the steps:
as §1

The target of assay [3] is T1, Tubulin (Homo sapiens). Put plainly: Induction of microtubule stabilization in human 1A9 cells assessed as inhibition of cell growth incubated for 72 hrs by Celltiter reagent-based assay. An outline of the steps: as §1

Take `C=C1C[C@@H]2C/C=C/C(=O)C/C(C)=C\C=C\C(=O)O[C@H](C=O)C/C(C)=C/[C@H](C1)O2`: the GI50 (in general, the concentration giving 50% growth inhibition) turned out to be 0.46 µM on Tubulin (Homo sapiens) [1], 0.95 µM on Tubulin (Homo sapiens) [2] and 0.62 µM at Tubulin (Homo sapiens) [3].

As for `C/C1=C/C=C/C(=O)O[C@H](CO)C/C=C/[C@@H]2CCC[C@H](C/C=C/C(=O)C1)O2`, the GI50 at Tubulin (Homo sapiens) [1], at Tubulin (Homo sapiens) [2] and on Tubulin (Homo sapiens) [3] was greater than 30 µM each time.

On to `CC(=O)O[C@H]1C(=O)[C@@]2(C)[C@H]([C@H](OC(=O)c3ccccc3)[C@]3(O)C[C@H](OC(=O)[C@H](O)[C@@H](NC(=O)c4ccccc4)c4ccccc4)C(C)=C1C3(C)C)[C@]1(OC(C)=O)CO[C@@H]1C[C@@H]2O`, for which the GI50 at Tubulin (Homo sapiens) [1] worked out at 0.0046 µM; on Tubulin (Homo sapiens) [2], 0.006 µM; at Tubulin (Homo sapiens) [3], 0.0052 µM.

Regarding `C=C1C[C@@H]2C/C=C/C(=O)C/C(C)=C\C=C\C(=O)O[C@H]([C@H](O)NC(=O)/C=C\C=C\C)C/C(C)=C/[C@H](C1)O2`, the GI50 at Tubulin (Homo sapiens) [1] was 0.0032 µM; on Tubulin (Homo sapiens) [2], 0.0052 µM; on Tubulin (Homo sapiens) [3], 0.0021 µM.

Turning to `C/C1=C/C=C/C(=O)O[C@H](C=O)C/C=C/[C@@H]2CCC[C@H](C/C=C/C(=O)C1)O2`, the GI50 at Tubulin (Homo sapiens) [1], on Tubulin (Homo sapiens) [2] and at Tubulin (Homo sapiens) [3] was greater than 30 µM each time.

`C/C=C/C=C\C(=O)NC(O)[C@@H]1C/C=C/[C@@H]2CCC[C@H](C/C=C/C(=O)C/C(C)=C\C=C\C(=O)O1)O2` (stereo partly drawn): the GI50 amounted to 0.056 µM at Tubulin (Homo sapiens) [1], 0.18 µM at Tubulin (Homo sapiens) [2] and 0.12 µM at Tubulin (Homo sapiens) [3].
